Screens deposited in PubChem BioAssay by Johns Hopkins Ion Channel Center.
TRPC4 potent – allosteric potentiators of mouse TRPC4 channel; Q9QUQ5; HEK293 TRPC4beta/mu-opioid, DAMGO EC20, Fluo-4 Ca2+ flux; hits give high values; B-score at 10 µM; 310,000 compounds, 0.42% hits;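 active = B-score of calcium response area above 5 SD of library B-scores, with initial fluorescence ratio within 5 SD of library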;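 note: B-score of integrated fluorescence ratio over time as area under calcium response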
TRPC4 block – TRPC4 (mouse) channel inhibition | Q9QUQ5 | HEK293 TRPC4beta/mu-opioid, DAMGO-evoked Fluo4 calcium flux; hits give low values | B-score at 10 µM | 300,000 compounds, 0.39% hits | AID 2247;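 active = B-score over 3 SD under the library average, no early fluorescence shift, positive overall ratio signal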
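Assay system: Stable TRPC4beta/mu-opioid receptor HEK293 cells | Reagent: DAMGO in two steps, submaximal then maximal | Compound dosing: Single concentration per test compound | Signal: Fluo4 Ca2+ flux fluorescence | Evaluation: Per-well B score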
TRPC6 act – activates the mouse TRPC6 cation channel; Q61143; HEK293-TRPC6 membrane potential dye fluorescence; hits give high values; B-score at 10 µM; 310,000 compounds, 0.13% hits; AID 2550;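 active = B-score of the integrated fluorescence ratio above library mean plus 3 SD, and starting fluorescence ratio within library mean plus 5 SD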;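 note: higher score means more depolarization so channel activation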
Target sequence (Q61143 whole entry, looked up): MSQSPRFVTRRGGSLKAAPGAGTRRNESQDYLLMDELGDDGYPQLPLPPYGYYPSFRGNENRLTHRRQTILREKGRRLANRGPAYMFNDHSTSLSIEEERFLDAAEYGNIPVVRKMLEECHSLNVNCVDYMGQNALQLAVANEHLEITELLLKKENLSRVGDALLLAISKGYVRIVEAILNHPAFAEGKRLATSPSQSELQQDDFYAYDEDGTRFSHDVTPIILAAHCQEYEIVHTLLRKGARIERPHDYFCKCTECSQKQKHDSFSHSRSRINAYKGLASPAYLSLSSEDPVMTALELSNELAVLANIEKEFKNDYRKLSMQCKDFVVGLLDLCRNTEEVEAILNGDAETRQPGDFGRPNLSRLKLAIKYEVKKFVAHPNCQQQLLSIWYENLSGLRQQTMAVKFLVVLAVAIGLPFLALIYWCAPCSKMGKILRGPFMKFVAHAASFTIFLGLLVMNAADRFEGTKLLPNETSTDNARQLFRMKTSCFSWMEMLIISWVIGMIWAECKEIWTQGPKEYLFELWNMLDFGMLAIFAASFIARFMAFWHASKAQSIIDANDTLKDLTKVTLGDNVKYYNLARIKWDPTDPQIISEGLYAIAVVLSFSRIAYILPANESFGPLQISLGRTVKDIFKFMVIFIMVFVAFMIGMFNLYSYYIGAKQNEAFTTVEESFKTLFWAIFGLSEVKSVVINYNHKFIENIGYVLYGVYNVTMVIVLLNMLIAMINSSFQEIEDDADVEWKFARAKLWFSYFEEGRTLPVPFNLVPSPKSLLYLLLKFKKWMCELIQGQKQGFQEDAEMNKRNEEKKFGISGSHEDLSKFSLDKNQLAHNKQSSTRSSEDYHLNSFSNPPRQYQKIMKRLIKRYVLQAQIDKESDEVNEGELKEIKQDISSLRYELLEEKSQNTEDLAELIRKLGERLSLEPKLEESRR
TRPC4 act – activators of mouse TRPC4 channel; AID 2237; HEK293 TRPC4beta/mu-opioid, Fluo4 calcium fluorescence; hits give high values; 310,000 compounds, 0.49% hits; B-score at 10 µM; Q9QUQ5;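 active = B-score above 5 SD of library B-scores, and initial fluorescence ratio not above library mean plus 5 SD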;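 note: positive B-score marks a calcium rise read as TRPC4 activation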
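Test system: HEK293 cells stably co-expressing mouse TRPC4beta and mu-opioid receptor | Schedule: Fluo4 dye loading 45 min at room temperature, 110 s recording | Measured by: Kinetic Fluo4 calcium fluorescence, 5 s baseline at 1 Hz | Evaluation: B score of integrated ratio | Controls: Buffer (low) and maximal DAMGO (high)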
TRPC6 inhibitor – mouse TRPC6 channel inhibition; AID 2553; B-score at 10 µM; HEK293-TRPC6, membrane potential dye, ACh-evoked depolarization; hits give low values; Q61143; 310,000 compounds, 1.1% hits;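 active = B-score under library mean minus 3 SD, initial fluorescence not abnormally high, positive integrated signal ratio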;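 note: B-score derived from integrated fluorescence ratio over the kinetic read; more negative B-score means stronger inhibition of depolarization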
Kir21 inh – blocks the mouse Kir2.1 inward-rectifier potassium channel; P35561; HEK293-Kir2.1, FluxOR thallium flux fluorescence; hits give low values; B-score at 10 µM; 310,000 compounds, 0.85% hits; AID 1672;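 active = fluorescence ratio B-score at or below minus 3 SD of library scores, with starting-brightness B-score within 2 SD, cut at about -4.2 in these data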;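 note: channel flux triggered by added potassium and thallium sulfate stimulus; B-score of peak minus minimum fluorescence over baseline after thallium stimulus; more negative B-score means stronger Kir2.1 block with less thallium influx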
TRPC4 spec 2 – second selectivity test of TRPC6 inhibitors: effect on mouse TRPC4. shares compounds with TRPC6 inhibitor. HEK293 TRPC4/MOR, membrane potential dye fluorescence; channel activated by saturating DAMGO dose. inhibition, % at 10 µM. 920 compounds, 42% hits. AID 2776;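 active = compounds whose fluorescence signal differed from control wells by over 3 SD, either direction, in both duplicate plates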
TRPC4 spec – mouse TRPC4 off-target activity of TRPC6 inhibitors. activity change, negative = inhibition, % at 10 µM. HEK293 TRPC4/mu-opioid, membrane potential fluorescence. shares compounds with TRPC6 inhibitor. 920 compounds, 61% hits;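 active = rise or fall in signal beyond 3 SD of buffer-only wells in both replicate plates, either sign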;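 note: integrated kinetic ratio of fluorescence range over baseline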
HEK293 MPD ctr 2-1 – parental HEK293 nonspecific activity of TRPC6 inhibitors, second screen | parental HEK293 membrane potential dye fluorescence; maximal acetylcholine challenge after compound addition | signal change vs control, % at 10 µM | shares compounds with TRPC6 inhibitor | 920 compounds, 31% hits;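 active = membrane potential signal moving either way by over 3 SD of the maximum-effect control, in both duplicate plates, meaning non-specific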
HEK293 MPD ctr-1 – checks TRPC6 inhibitor effects in parental HEK293 cells; shares compounds with TRPC6 inhibitor; parental HEK293 membrane potential dye fluorescence; membrane potential signal change, % at 10 µM; 920 compounds, 60% hits;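 active = membrane potential signal shifting up or down by more than 3 SD of buffer-only wells, on both duplicate plates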
HEK293 MPD ctr-2 – checks TRPC6 modulator effects in parental HEK293 cells; 2,400 compounds, 51% hits; shares compounds with TRPC6 inhibitor; membrane potential dye fluorescence; AID 488924; membrane potential signal change, % at 10 µM;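 active = membrane potential signal moves up or down beyond 5 SD from buffer-only wells, on both duplicate plates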
HEK293 MPD ctr 2-2 – second check of TRPC6 modulator effects in parental HEK293 cells; AID 488926; membrane potential dye fluorescence; after compound, maximal acetylcholine stimulation; inhibition, % at 10 µM; shares compounds with TRPC6 inhibitor; 2,400 compounds, 14% hits;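 active = membrane potential signal drops by more than 5 SD from the mean control signal, in both duplicate plates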;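 note: plate controls were acetylcholine ECmax control wells for no effect and buffer only wells for full effect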
TRPC4 ctr mod – tests whether TRPC6 modulators also affect mouse TRPC4. shares compounds with TRPC6 inhibitor. HEK293 TRPC4/mu-opioid, membrane potential fluorescence. percent change from control (negative = decrease, positive = increase), % at 10 µM. 2,400 compounds, 69% hits;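 active = membrane potential signal moved up or down beyond 5 SD of buffer control wells, in both duplicate plates, actives on both sides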;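 note: plate controls were assay buffer wells for no effect and DAMGO maximal-effect wells for full effect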
TRPC4/MOR inh 2 – second selectivity test of TRPC6 modulators against mouse TRPC4 | shares compounds with TRPC6 inhibitor | HEK293 TRPC4/mu-opioid, membrane potential dye fluorescence; stimulated with maximal-effect DAMGO | inhibition, % at 10 µM | 2,400 compounds, 55% hits | AID 488928;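 active = drop in membrane potential signal beyond 5 SD of the control wells in both duplicate plates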;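 note: TRPC4 counter screen for TRPC6 hits run under conditions tuned for TRPC6 not TRPC4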
TRPC6 inh conf – mouse TRPC6 inhibitor confirmation; shares compounds with TRPC6 inhibitor; inhibition, % at 10 µM; HEK293-TRPC6, membrane potential dye, ACh-evoked depolarization; 3,300 compounds, 43% hits;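 active = fluorescence ratio falls more than 5 SD below the full-stimulation control mean, in both duplicate runs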;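 note: integrated fluorescence ratio of peak minus minimum over baseline after agonist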
TRPC6 act conf – mouse TRPC6 activator confirmation. shares compounds with TRPC6 inhibitor. HEK293-TRPC6 membrane potential dye fluorescence, FDSS. 2,800 compounds, 11% hits. activation, % at 10 µM. AID 488961;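 active = ratio signal rise beyond 5 SD above unstimulated control wells' mean, seen in both duplicate runs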;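 note: plate controls were buffer EC0 wells for no effect and acetylcholine ECmax response for full effect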
Active calls of the source: *. Most compounds without a hit are left out; they make up all but 2.9% or so of the library.

What do the screens show for `Cc1ccc(-c2nc(NCCN3CCOCC3)c3ccccc3n2)cc1`?
TRPC4 potent: inactive; TRPC4 block: inactive; TRPC6 act: inactive; TRPC4 act: inactive; TRPC6 inhibitor: -6.25*; Kir21 inh: 0.01; HEK293 MPD ctr-2: -209.5%*; HEK293 MPD ctr 2-2: inactive; TRPC4 ctr mod: -37.5%*; TRPC4/MOR inh 2: 74.0%*; TRPC6 inh conf: 62.5%*; TRPC6 act conf: inactive

What do the screens show for `CCOC(=O)C(=Cc1ccc(-n2ccnc2)cc1)C(=O)OCC`?
TRPC4 potent: inactive; TRPC4 block: inactive; TRPC6 act: inactive; TRPC4 act: inactive; TRPC6 inhibitor: inactive; Kir21 inh: -1.57

How did COc1ccc2c(c1)S/C(=C\C(=O)c1ccncc1)N2C do in these assays?
TRPC4 potent: inactive; TRPC4 block: inactive; TRPC6 act: inactive; TRPC4 act: inactive; TRPC6 inhibitor: -5.91*; Kir21 inh: -0.59; HEK293 MPD ctr-2: 100.5%*; HEK293 MPD ctr 2-2: inactive; TRPC4 ctr mod: -67.0%*; TRPC4/MOR inh 2: 34.5%*; TRPC6 inh conf: inactive; TRPC6 act conf: inactive

Results for O=c1[nH]c(=O)c2nnc(N/N=C\c3ccc(O)cc3)nc2[nH]1 ?
TRPC4 potent: inactive; TRPC4 block: inactive; TRPC6 act: inactive; TRPC4 act: inactive; TRPC6 inhibitor: inactive; Kir21 inh: 0.24

How did O=C1c2ccccc2C(=O)c2c1cccc2N1CCCC1 do in these assays?
TRPC4 potent: inactive; TRPC4 block: inactive; TRPC6 act: inactive; TRPC4 act: inactive; TRPC6 inhibitor: inactive; Kir21 inh: 1.48

Results for COc1ccc(CN(Cc2ccc(OC)cc2)S(=O)(=O)c2ccc(-n3cnnn3)c(C)c2)cc1 ?
TRPC4 potent: inactive; TRPC4 block: inactive; TRPC6 act: inactive; TRPC4 act: inactive; TRPC6 inhibitor: inactive; Kir21 inh: 0.37

Results for C=CCn1c(=N)n(CC(=O)OC)c2ccccc21 ?
TRPC4 potent: inactive; TRPC4 block: inactive; TRPC6 act: inactive; TRPC4 act: inactive; TRPC6 inhibitor: inactive; Kir21 inh: 0.03

What do the screens show for `O=c1c2ccccc2sc2ccc(NCCCN3CCOCC3)cc12`?
TRPC4 potent: inactive; TRPC4 block: inactive; TRPC6 act: 34.1*; TRPC4 act: inactive; TRPC6 inhibitor: inactive; Kir21 inh: -5.75; HEK293 MPD ctr-2: 939.5%*; HEK293 MPD ctr 2-2: inactive; TRPC4 ctr mod: 190.5%*; TRPC4/MOR inh 2: 79.5%*; TRPC6 act conf: 365.0%*

Results for CCN(CC)CCN(C(=O)c1ccc2c(c1)OCCO2)c1nc2cc3c(cc2s1)OCO3 ?
TRPC4 potent: inactive; TRPC4 block: inactive; TRPC6 act: inactive; TRPC4 act: inactive; TRPC6 inhibitor: -5.82*; Kir21 inh: -1.44; HEK293 MPD ctr-2: inactive; HEK293 MPD ctr 2-2: inactive; TRPC4 ctr mod: -23.0%*; TRPC4/MOR inh 2: 84.0%*; TRPC6 inh conf: 50.5%*; TRPC6 act conf: inactive

How did COC(=O)CNC(=O)COC(=O)C(Cc1ccccc1)NC(=O)c1ccco1 (centres undefined) do in these assays?
TRPC4 potent: inactive; TRPC4 block: inactive; TRPC6 act: inactive; TRPC4 act: inactive; TRPC6 inhibitor: inactive; Kir21 inh: 1.74

How did N=c1c2c(n(Cc3ccc(F)cc3)c3c1CCC3)CCCC2 do in these assays?
TRPC4 potent: inactive; TRPC4 block: inactive; TRPC6 act: inactive; TRPC4 act: inactive; TRPC6 inhibitor: -5.41*; Kir21 inh: 0.58; HEK293 MPD ctr-2: -188.5%*; HEK293 MPD ctr 2-2: inactive; TRPC4 ctr mod: -30.5%*; TRPC4/MOR inh 2: 30.0%*; TRPC6 inh conf: inactive; TRPC6 act conf: inactive

Results for CC1(C)C=C(c2ccc(C=O)s2)CC(C)(C)N1 ?
TRPC4 potent: inactive; TRPC4 block: inactive; TRPC6 act: inactive; TRPC4 act: inactive; TRPC6 inhibitor: inactive; Kir21 inh: 0.02

How did CCC(=O)c1ccc2c(c1)N(CCCN(C)C)c1ccccc1S2 do in these assays?
TRPC4 potent: inactive; TRPC4 block: inactive; TRPC6 act: inactive; TRPC4 act: inactive; TRPC6 inhibitor: -6.09*; Kir21 inh: -4.15; HEK293 MPD ctr-2: -232.5%*; HEK293 MPD ctr 2-2: 72.5%*; TRPC4 ctr mod: -38.0%*; TRPC4/MOR inh 2: 81.0%*; TRPC6 inh conf: 70.0%*; TRPC6 act conf: inactive

What do the screens show for `Cc1ccc(Nc2cc(C)c(O)c(C)c2)cc1`?
TRPC4 potent: inactive; TRPC4 block: inactive; TRPC6 act: inactive; TRPC4 act: inactive; TRPC6 inhibitor: inactive; Kir21 inh: -0.75

What do the screens show for `S=C(NCc1ccccc1)N1CCN(c2ccccc2)CC1`?
TRPC4 potent: inactive; TRPC4 block: inactive; TRPC6 act: inactive; TRPC4 act: inactive; TRPC6 inhibitor: inactive; Kir21 inh: -0.04
